{"source": "ChEMBL document CHEMBL3421617", "about": "“Synthesis of selenazolopyridine derivatives with capability to induce apoptosis in human breast carcinoma MCF-7 cells through scavenge of intracellular ROS” (Eur J Med Chem, 2015)", "key": {"MCF7 [1]": {"tested_on": "MCF7", "assay": "Cytotoxicity against human MCF7 cells assessed as cell viability after 72 hrs by MTT assay", "type": "functional, cell-based", "conditions": "for IC50: MCF7, 72 h", "procedure,_shortened": "(§1)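 Cells obtained from ATCC; human normal liver L02 included as the non-cancer line. Cells treated with various concentrations for 72 h. Viability read by MTT assay and IC50 values calculated from the concentration series.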"}, "HepG2": {"tested_on": "HepG2", "assay": "Cytotoxicity against human HepG2 cells assessed as cell viability after 72 hrs by MTT assay", "type": "functional, cell-based", "conditions": "HepG2, 72 h", "procedure,_shortened": "as §1"}, "[2]": {"assay": "Cytotoxicity against human L02 cells assessed as cell viability after 72 hrs by MTT assay", "type": "cell-based", "conditions": "L02, 72 h", "procedure,_shortened": "as §1"}, "MCF7 [3]": {"tested_on": "MCF7", "assay": "Cell cycle arrest in human MCF7 cells assessed as cells at Sub-G1 phase at 20 uM by flow cytometry (reference value: 3.3%)", "type": "functional"}, "MCF7 [4]": {"tested_on": "MCF7", "assay": "Cell cycle arrest in human MCF7 cells assessed as cells at G0/G1 phase at 20 uM by flow cytometry (reference value: 41.9%)", "type": "functional"}, "MCF7 [5]": {"tested_on": "MCF7", "assay": "Cell cycle arrest in human MCF7 cells assessed as cells at S phase at 20 uM by flow cytometry (reference value: 16.6%)", "type": "functional"}, "MCF7 [6]": {"tested_on": "MCF7", "assay": "Cell cycle arrest in human MCF7 cells assessed as cells at G2/M phase at 20 uM by flow cytometry (reference value: 41.5%)", "type": "functional"}, "MCF7 [7]": {"tested_on": "MCF7", "assay": "Cell cycle arrest in human MCF7 cells assessed as cells at Sub-G1 phase at 30 uM by flow cytometry (reference value: 3.3%)", "type": "functional"}, "MCF7 [8]": {"tested_on": "MCF7", "assay": "Cell cycle arrest in human MCF7 cells assessed as cells at G0/G1 phase at 30 uM by flow cytometry (reference value: 41.9%)", "type": "functional"}, "MCF7 [9]": {"tested_on": "MCF7", "assay": "Cell cycle arrest in human MCF7 cells assessed as cells at S phase at 30 uM by flow cytometry (reference value: 16.6%)", "type": "functional"}, "MCF7 [10]": {"tested_on": "MCF7", "assay": "Cell cycle arrest in human MCF7 cells assessed as cells at G2/M phase at 30 uM by flow cytometry (reference value: 41.5%)", "type": "functional"}, "MCF7 [11]": {"tested_on": "MCF7", "assay": "Cell cycle arrest in human MCF7 cells assessed as cells at Sub-G1 phase at 40 uM by flow cytometry (reference value: 3.3%)", "type": "functional"}, "MCF7 [12]": {"tested_on": "MCF7", "assay": "Cell cycle arrest in human MCF7 cells assessed as cells at G0/G1 phase at 40 uM by flow cytometry (reference value: 41.9%)", "type": "functional"}, "MCF7 [13]": {"tested_on": "MCF7", "assay": "Cell cycle arrest in human MCF7 cells assessed as cells at S phase at 40 uM by flow cytometry (reference value: 16.6%)", "type": "functional"}, "MCF7 [14]": {"tested_on": "MCF7", "assay": "Cell cycle arrest in human MCF7 cells assessed as cells at G2/M phase at 40 uM by flow cytometry (reference value: 41.5%)", "type": "functional"}, "MCF7 [15]": {"tested_on": "MCF7", "assay": "Cell cycle arrest in human MCF7 cells assessed as cells at Sub-G1 phase by flow cytometry", "type": "functional, cell-based"}, "MCF7 [16]": {"tested_on": "MCF7", "assay": "Inhibition of intracellular ROS production in human MCF7 cells assessed as decrease in DHE fluorescence intensity after 30 mins", "type": "functional, cell-based", "procedure,_shortened": "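MCF-7 cells loaded with 10 µM DHE in PBS for 30 min, then exposed to different concentrations of compound. Intracellular ROS followed as DHE fluorescence on a microplate reader, excitation 300 nm and emission 610 nm, over 30 min.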"}, "MCF7 [17]": {"tested_on": "MCF7", "assay": "Inhibition of intracellular ROS production in human MCF7 cells assessed as decrease in DHE fluorescence intensity at 80 uM after 30 mins by fluorescence microscopy", "type": "functional, cell-based", "procedure,_shortened": "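Cells loaded with DHE (10 µM) in a culture dish at 37 °C for 30 min, then treated at 80 µM. Imaged at once by fluorescence microscopy, with red DHE fluorescence followed for 30 min.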"}, "[18]": {"assay": "Antioxidant activity assessed as ABTS radical scavenging activity", "type": "physicochemical", "conditions": "TDE = time-dependent effect"}, "[19]": {"assay": "Antioxidant activity assessed as DPPH free radical scavenging activity", "type": "physicochemical", "conditions": "TDE = time-dependent effect"}}, "note": "Active and inactive are the calls of the source. The calls are words filed in the database; no cut-off is given here."}
{"smiles": "Cc1cccc(Nc2nc3cccnc3[se]2)c1", "values": [{"measurement": "IC50", "setting": "MCF7 [1]", "result": 56.4, "unit": "µM"}, {"measurement": "IC50", "setting": "HepG2", "result": 56.7, "unit": "µM"}, {"measurement": "IC50", "setting": "[2]", "result": 54.3, "unit": "µM"}]}
{"smiles": "Brc1ccccc1Nc1nc2cccnc2[se]1", "values": [{"measurement": "IC50", "setting": "MCF7 [1]", "result": 185, "unit": "µM"}, {"measurement": "IC50", "setting": "HepG2", "result": 74.2, "unit": "µM"}, {"measurement": "IC50", "setting": "[2]", "result": 169, "unit": "µM"}]}
{"smiles": "c1ccc(Nc2nc3cccnc3[se]2)cc1", "values": [{"measurement": "inhibition", "setting": "MCF7 [1]", "result": "Dose-dependent effect"}, {"measurement": "IC50", "setting": "MCF7 [1]", "result": 22.5, "unit": "µM"}, {"measurement": "IC50", "setting": "HepG2", "result": 57.1, "unit": "µM"}, {"measurement": "IC50", "setting": "[2]", "result": 164, "unit": "µM"}, {"measurement": "Activity", "setting": "MCF7 [3]", "result": 27.1, "unit": "%"}, {"measurement": "Activity", "setting": "MCF7 [4]", "result": 58.2, "unit": "%"}, {"measurement": "Activity", "setting": "MCF7 [5]", "result": 34.3, "unit": "%"}, {"measurement": "Activity", "setting": "MCF7 [6]", "result": 7.5, "unit": "%"}, {"measurement": "Activity", "setting": "MCF7 [7]", "result": 36.7, "unit": "%"}, {"measurement": "Activity", "setting": "MCF7 [8]", "result": 50.5, "unit": "%"}, {"measurement": "Activity", "setting": "MCF7 [9]", "result": 22.3, "unit": "%"}, {"measurement": "Activity", "setting": "MCF7 [10]", "result": 20.3, "unit": "%"}, {"measurement": "Activity", "setting": "MCF7 [11]", "result": 58.3, "unit": "%"}, {"measurement": "Activity", "setting": "MCF7 [12]", "result": 50.8, "unit": "%"}, {"measurement": "Activity", "setting": "MCF7 [13]", "result": 25.8, "unit": "%"}, {"measurement": "Activity", "setting": "MCF7 [14]", "result": 13.4, "unit": "%"}, {"measurement": "Activity", "setting": "MCF7 [15]", "result": "Dose-dependent effect"}, {"measurement": "inhibition", "setting": "MCF7 [16]", "result": "Dose-dependent effect"}, {"measurement": "inhibition", "setting": "MCF7 [17]", "result": "Active"}, {"measurement": "Activity", "setting": "[18]", "result": "tde"}, {"measurement": "Activity", "setting": "[19]", "result": "tde"}]}
{"smiles": "Clc1ccccc1Nc1nc2cccnc2[se]1", "values": [{"measurement": "IC50", "setting": "MCF7 [1]", "result": 43.3, "unit": "µM"}, {"measurement": "IC50", "setting": "HepG2", "result": 181, "unit": "µM"}, {"measurement": "IC50", "setting": "[2]", "result": 84.6, "unit": "µM"}]}
{"smiles": "Cc1ccccc1Nc1nc2cccnc2[se]1", "values": [{"measurement": "IC50", "setting": "MCF7 [1]", "result": 52.5, "unit": "µM"}, {"measurement": "IC50", "setting": "HepG2", "result": 507, "unit": "µM"}, {"measurement": "IC50", "setting": "[2]", "result": 121, "unit": "µM"}]}
{"smiles": "Cc1ccc(Nc2nc3cccnc3[se]2)cc1", "values": [{"measurement": "IC50", "setting": "MCF7 [1]", "result": 91.5, "unit": "µM"}, {"measurement": "IC50", "setting": "HepG2", "result": 235, "unit": "µM"}, {"measurement": "IC50", "setting": "[2]", "result": 207, "unit": "µM"}]}
{"smiles": "Cc1ccc(Nc2nc3cccnc3[se]2)cc1C", "values": [{"measurement": "IC50", "setting": "MCF7 [1]", "result": 202, "unit": "µM"}, {"measurement": "IC50", "setting": "HepG2", "result": 145, "unit": "µM"}, {"measurement": "IC50", "setting": "[2]", "result": 182, "unit": "µM"}]}
